Assay results from ChEMBL document CHEMBL4354819, “Discovery of Novel Small Molecule Dual Inhibitors Targeting Toll-Like Receptors 7 and 8” (J Med Chem, 2019).
Values belong to the compound of their own block, whether it stands above or below them. Calls of active or inactive are those of the source. The calls are words filed in the database; no cut-off is given here.

Tests used:
THP-1 [1] = assay: Cytotoxicity against human THP1 cells transfected with human TLR7/8 assessed as reduction in cell viability at 100 uM incubated for 16 hrs by WST-1 assay; format: cell-based; conditions: thp-1, 16 h
Toll-like receptor 8 = target: T1, Toll-like receptor 8 (Homo sapiens, UniProt Q9NR97); assay: Inhibition of human TLR8 expressed in HEK293 cells assessed as reduction in ssRNA-induced NFkappaB production incubated for 16 hrs by quanti-blue SEAP assay; format: cell-based
T1 sequence (Q9NR97 whole entry): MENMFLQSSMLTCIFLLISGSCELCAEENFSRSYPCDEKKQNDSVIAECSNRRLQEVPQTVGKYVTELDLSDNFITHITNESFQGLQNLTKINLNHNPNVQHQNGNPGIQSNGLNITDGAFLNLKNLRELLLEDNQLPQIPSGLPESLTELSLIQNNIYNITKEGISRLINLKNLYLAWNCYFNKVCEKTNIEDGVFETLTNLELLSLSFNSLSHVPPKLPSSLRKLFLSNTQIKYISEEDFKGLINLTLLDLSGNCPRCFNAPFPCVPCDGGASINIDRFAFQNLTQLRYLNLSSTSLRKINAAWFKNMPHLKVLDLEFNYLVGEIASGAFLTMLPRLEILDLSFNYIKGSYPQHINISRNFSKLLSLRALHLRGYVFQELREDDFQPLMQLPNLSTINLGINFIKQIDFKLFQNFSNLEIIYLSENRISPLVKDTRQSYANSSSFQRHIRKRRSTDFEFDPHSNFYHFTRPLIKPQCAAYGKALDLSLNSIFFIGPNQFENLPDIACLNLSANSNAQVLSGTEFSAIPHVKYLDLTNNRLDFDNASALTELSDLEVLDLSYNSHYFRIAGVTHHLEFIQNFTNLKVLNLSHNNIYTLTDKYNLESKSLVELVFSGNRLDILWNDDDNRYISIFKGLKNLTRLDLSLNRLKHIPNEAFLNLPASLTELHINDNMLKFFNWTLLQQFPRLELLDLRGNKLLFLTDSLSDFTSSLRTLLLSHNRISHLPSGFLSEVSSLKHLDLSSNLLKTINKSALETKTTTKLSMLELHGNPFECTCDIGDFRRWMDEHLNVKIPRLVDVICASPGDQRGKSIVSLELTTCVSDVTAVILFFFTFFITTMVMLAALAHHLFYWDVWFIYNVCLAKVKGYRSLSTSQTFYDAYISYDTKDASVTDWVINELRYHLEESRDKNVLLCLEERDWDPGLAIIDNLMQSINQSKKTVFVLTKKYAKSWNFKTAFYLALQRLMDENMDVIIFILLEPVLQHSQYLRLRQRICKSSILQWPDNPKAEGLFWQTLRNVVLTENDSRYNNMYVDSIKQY
In short: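 HEK 293 hTLR8 SEAP reporter cells were stimulated with ssRNA (ssRNA-Lyo-40) and incubated with compound for 16 h. Data were normalized as (raw − untreated)/(ligand + solvent − untreated), with ligand + solvent set as 100%. Mean ± s.d., n = 3 independent experiments.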

THP-1 [2] = assay: Inhibition of IFN mediated immune response in human THP1 cells assessed as inhibition of G3-YSD-induced cGAS signalling pathway at 20 uM incubated for 16 hrs by luciferase assay; format: functional, cell-based
In short: (§1)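 THP1-Dual monocytes carrying Lucia luciferase and SEAP reporters were stimulated with 3p-hpRNA (RIG-I agonist) or Y-form dsDNA G3-YSD (cGAS agonist), with or without compound. Secreted Lucia luciferase luminescence was measured as the type I IFN read-out. Mean ± s.d., n = 3 independent experiments.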

THP-1 [3] = assay: Inhibition of IFN mediated immune response in human THP1 cells assessed as inhibition of 3p-hpRNA-induced RIG1 signalling pathway at 5 to 20 uM incubated for 16 hrs by luciferase assay; format: functional, cell-based; in short: as §1
[4] = target: Toll-like receptor 4 (Homo sapiens) (UniProt O00206); assay: Inhibition of human TLR4 expressed in HEK293 cells assessed as reduction in LPS-induced NFkappaB production at 1.5 to 5 uM incubated for 16 hrs by quanti-blue SEAP assay; format: cell-based
In short: (§2)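 Selectivity panel in stably transfected HEK 293-Blue cells, each overexpressing one human TLR with an inducible SEAP reporter. Agonists: Pam3CSK4 (TLR1/2), Pam2CSK4 (TLR2/6), poly(I:C) (TLR3), LPS (TLR4), R848 (TLR7/8), ODN 2006 (TLR9). Cells were exposed to compound for 16 h. Activity = (raw − untreated)/(ligand + solvent − untreated), with ligand + solvent set as 100%.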

[5] = target: Toll-like receptor 3 (Homo sapiens) (UniProt O15455); assay: Inhibition of human TLR3 expressed in HEK293 cells assessed as reduction in poly(I:C)-induced NFkappaB production at 1.5 to 5 uM incubated for 16 hrs by quanti-blue SEAP assay; format: cell-based; in short: as §2
[6] = target: T2, Toll-like receptor 9 (Homo sapiens) (UniProt Q9NR96); assay: Inhibition of human TLR9 expressed in HEK293 cells assessed as reduction in ODN-2006-induced NFkappaB production at 3 to 5 uM incubated for 16 hrs by quanti-blue SEAP assay; format: cell-based; in short: as §2
T2 sequence (whole entry): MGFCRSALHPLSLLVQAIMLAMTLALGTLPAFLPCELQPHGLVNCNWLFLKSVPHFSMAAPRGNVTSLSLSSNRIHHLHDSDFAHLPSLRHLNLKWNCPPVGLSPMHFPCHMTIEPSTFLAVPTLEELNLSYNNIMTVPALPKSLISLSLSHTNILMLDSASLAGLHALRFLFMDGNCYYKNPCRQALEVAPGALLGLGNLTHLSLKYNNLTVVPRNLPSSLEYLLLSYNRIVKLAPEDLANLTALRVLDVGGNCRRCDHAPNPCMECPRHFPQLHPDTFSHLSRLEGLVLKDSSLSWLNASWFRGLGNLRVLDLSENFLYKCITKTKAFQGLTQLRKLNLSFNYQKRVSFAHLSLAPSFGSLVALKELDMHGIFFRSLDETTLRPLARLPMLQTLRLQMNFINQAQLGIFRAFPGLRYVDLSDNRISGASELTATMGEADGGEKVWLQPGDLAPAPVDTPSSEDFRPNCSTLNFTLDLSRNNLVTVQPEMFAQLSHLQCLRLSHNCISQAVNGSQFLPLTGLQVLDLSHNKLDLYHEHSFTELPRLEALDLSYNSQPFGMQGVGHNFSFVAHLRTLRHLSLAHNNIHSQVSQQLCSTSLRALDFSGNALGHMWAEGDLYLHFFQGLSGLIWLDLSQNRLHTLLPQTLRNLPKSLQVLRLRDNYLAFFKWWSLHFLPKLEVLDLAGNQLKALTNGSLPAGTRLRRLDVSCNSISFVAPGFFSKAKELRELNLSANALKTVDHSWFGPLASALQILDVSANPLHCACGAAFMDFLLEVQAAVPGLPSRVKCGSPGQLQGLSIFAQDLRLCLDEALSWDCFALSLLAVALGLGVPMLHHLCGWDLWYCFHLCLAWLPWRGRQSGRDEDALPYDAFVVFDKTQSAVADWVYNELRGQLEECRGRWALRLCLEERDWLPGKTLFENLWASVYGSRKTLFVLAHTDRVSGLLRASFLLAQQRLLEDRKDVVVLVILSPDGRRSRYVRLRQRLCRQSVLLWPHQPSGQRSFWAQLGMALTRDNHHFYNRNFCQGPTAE

Chain of Toll-like receptor 3 (Homo sapiens) (O15455 whole entry): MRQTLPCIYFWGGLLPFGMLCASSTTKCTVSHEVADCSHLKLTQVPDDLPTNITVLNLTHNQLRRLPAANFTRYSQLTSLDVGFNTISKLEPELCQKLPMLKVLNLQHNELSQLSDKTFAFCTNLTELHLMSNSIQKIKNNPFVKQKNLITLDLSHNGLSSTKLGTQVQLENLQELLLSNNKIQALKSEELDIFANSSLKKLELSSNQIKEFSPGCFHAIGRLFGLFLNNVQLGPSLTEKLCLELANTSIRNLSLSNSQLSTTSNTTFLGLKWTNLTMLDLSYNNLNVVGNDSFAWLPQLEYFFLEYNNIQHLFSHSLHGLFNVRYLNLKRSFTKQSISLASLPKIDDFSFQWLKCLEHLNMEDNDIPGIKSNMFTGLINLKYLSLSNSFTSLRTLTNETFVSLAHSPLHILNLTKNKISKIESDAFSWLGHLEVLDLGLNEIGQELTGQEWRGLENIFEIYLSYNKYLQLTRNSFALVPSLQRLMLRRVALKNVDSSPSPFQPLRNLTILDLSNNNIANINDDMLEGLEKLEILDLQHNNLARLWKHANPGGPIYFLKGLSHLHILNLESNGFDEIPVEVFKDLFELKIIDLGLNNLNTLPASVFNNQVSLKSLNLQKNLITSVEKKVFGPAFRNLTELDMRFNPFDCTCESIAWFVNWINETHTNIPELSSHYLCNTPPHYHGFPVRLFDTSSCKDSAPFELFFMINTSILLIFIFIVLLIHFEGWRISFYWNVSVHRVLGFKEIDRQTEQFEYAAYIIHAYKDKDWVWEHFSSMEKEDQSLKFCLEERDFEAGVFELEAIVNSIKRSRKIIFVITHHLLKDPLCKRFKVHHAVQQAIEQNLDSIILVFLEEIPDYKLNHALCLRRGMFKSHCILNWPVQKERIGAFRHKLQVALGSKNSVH
Chain of Toll-like receptor 4 (Homo sapiens) (O00206 whole entry): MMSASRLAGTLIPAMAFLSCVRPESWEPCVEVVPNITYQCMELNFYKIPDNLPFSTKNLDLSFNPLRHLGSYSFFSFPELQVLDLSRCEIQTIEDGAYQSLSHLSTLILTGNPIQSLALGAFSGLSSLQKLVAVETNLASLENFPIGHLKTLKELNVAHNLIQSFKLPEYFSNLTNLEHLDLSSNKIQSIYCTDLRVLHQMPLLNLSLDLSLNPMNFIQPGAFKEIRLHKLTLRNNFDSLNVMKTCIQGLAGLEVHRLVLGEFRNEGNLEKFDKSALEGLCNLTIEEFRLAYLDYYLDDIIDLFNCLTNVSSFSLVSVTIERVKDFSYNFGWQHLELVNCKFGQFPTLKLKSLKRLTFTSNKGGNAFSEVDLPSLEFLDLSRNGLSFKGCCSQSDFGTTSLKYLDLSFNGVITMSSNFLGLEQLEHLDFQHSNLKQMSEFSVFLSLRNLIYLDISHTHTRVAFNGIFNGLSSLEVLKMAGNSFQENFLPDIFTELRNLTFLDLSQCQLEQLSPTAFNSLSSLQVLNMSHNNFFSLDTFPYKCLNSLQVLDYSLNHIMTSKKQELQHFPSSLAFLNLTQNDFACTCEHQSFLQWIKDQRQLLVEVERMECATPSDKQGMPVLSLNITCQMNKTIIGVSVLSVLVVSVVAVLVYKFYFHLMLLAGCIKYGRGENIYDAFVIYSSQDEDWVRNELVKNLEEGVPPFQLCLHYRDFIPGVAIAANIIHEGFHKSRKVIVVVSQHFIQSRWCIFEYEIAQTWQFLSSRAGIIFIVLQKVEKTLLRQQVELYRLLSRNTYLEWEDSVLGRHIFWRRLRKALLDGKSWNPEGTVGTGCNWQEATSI

- IC50 (Toll-like receptor 8): 620 nM
Compound: O=[N+]([O-])c1c(I)cccc1Oc1ccc(-c2nnco2)cc1
- Activity (THP-1 [1]): Toxic
- inhibition (THP-1 [2]): Active

Compound: O=C(Nc1ccc(Oc2cncc(C(F)(F)F)c2)cc1)c1c(F)cccc1Cl
- inhibition (THP-1 [3]): Active

- inhibition [4]: inactive
- inhibition [5]: inactive
- inhibition [6]: Active
Compound: O=C(Nc1ccc(Oc2cc(C(F)(F)F)cc(C(F)(F)F)c2)cc1)c1c(F)cccc1Cl
